We go through 13 compounds from ChEMBL document CHEMBL1122142, “Synthesis and antiinflammatory activity of hexahydrothiopyrano[4,3-c]pyrazoles and related analogues” (J Med Chem, 1982).

Structures are written as SMILES.

The species named for data set [1] is Mus musculus. The experiment in a line: The compound was evaluated for the mouse active Arthus (MAA) reaction activity expressed as inhibitory dose. Format: functional. The following applies: read-out: ID50 (the source's name). The gist of the method:
(§1)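 CD-1 mice were sensitized ip with a 1:1 Freund's complete adjuvant emulsion containing BSA in saline, 5 weeks before challenge. Compound was suspended in 1% Na CMC in pyrogen-free saline and given as one ip or oral dose 1 h before skin challenge with BSA. Screening doses were 150 mg/kg ip and 300 mg/kg po, with some at 75 or 50 mg/kg ip. Lesions were excised 3.5 h after challenge and weighed against controls.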

Data set [2] concerns Cavia porcellus. The experiment in a line: Tested in delayed hypersensitivity skin reaction (DHSR) after subcutaneous administration, activity reported as percent inhibition of erythema/induration of lesion; 14/42. It is filed as functional.
Data set [3] concerns Mus musculus. The experiment in a line: Mouse active Arthus (MAA) reaction activity was determined for an ip dose of 150 mg/kg in mouse. It is filed as functional. The following applies: route intraperitoneal.
Data set [4] in a line: Therapeutic ratio was determined for intraperitoneal administration. It is filed as ADME. The following applies: ip; read-out: TR.
Data set [5] in a line: Acute toxicity as LD50 value was determined in mice administered intraperitoneally. Format: organism-based. The following applies: mouse, in vivo, ip.
For data set [6], the system named is Mus musculus. The experiment in a line: The compound was evaluated for the mouse active Arthus (MAA) reaction activity expressed as inhibitory dose after ip administration. Conditions: read-out: ID50 (the source's name). Format: functional. The gist of the method:
as §1

Data set [7] in a line: Acute toxicity as LD50 value was determined in mice administered orally. It is filed as organism-based. Conditions: mouse, in vivo, po.
The nature of data set [8]: Therapeutic ratio was determined for peroral administration. The following applies: po; read-out: TR.
Data set [9] concerns Mus musculus. Briefly: Inhibition of Mouse active Arthus (MAA) reaction activity was determined for peroral dose of 300 mg/kg in mouse; 41-60%. Format: functional. Conditions: route oral.
The test system of data set [10] is Mus musculus. The experiment in a line: The compound was evaluated for the mouse active Arthus (MAA) reaction activity expressed as inhibitory dose after oral administration. The following applies: read-out: ID50 (the source's name). It is filed as functional. The gist of the method: as §1
The test system of data set [11] is Cavia porcellus. The experiment in a line: Tested in delayed hypersensitivity skin reaction (DHSR) after subcutaneous administration, activity reported as percent inhibition of erythema/induration of lesion; 24/41. Format: functional. The gist of the method:
(§2)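 Male Hartley guinea pigs were sensitized with Mycobacterium tuberculosis in Freund's incomplete adjuvant, injected into each hind footpad and subcutaneously at the neck. After 3 weeks, 1.2 μg PPD was given intradermally. Compound in sesame oil was given sc, 3 animals per group, 30 min before and 5 h after PPD; screening dose 50 mg/kg.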

Data set [12] relates to Mus musculus. The experiment in a line: Inhibition of Mouse active Arthus (MAA) reaction activity was determined for peroral dose of 300 mg/kg in mouse; 31-40%. It is filed as functional. The following applies: route oral.
Data set [13] has as its system Cavia porcellus. Briefly: Tested in delayed hypersensitivity skin reaction (DHSR) after subcutaneous administration, activity reported as percent inhibition of erythema/induration of lesion; 16/52. It is filed as functional.
Data set [14] concerns Mus musculus. Briefly: Inhibition of Mouse Active Arthus reaction following 150 mg/Kg i.p.; 41-60% inhibition. It is filed as functional. The following applies: Mus musculus, ip.
Data set [15] relates to Cavia porcellus. Briefly: Tested in delayed hypersensitivity skin reaction (DHSR) after subcutaneous administration, activity reported as percent inhibition of erythema/induration of lesion; 9/32. It is filed as functional. The gist of the method: as §2
Data set [16] concerns Mus musculus. The experiment in a line: The compound was evaluated for the mouse active Arthus (MAA) reaction activity for an ip screening dose of 50 mg/kg. It is filed as functional. Conditions: route intraperitoneal. The gist of the method: as §1
For data set [17], the system named is Cavia porcellus. Briefly: Tested in delayed hypersensitivity skin reaction (DHSR) after subcutaneous administration, activity reported as percent inhibition of erythema/induration of lesion; 12/45. Format: functional.
Data set [18] concerns Mus musculus. The experiment in a line: Inhibition of Mouse active Arthus (MAA) reaction activity was determined for peroral dose of 300 mg/kg in mouse. Format: functional. The following applies: route oral.
Data set [19] has as its system Mus musculus. The experiment in a line: Inhibition of Mouse active Arthus (MAA) reaction activity was determined for an ip dose of 150 mg/kg in mouse; 21-30%. Format: functional. Conditions: route intraperitoneal.
Data set [20] concerns Cavia porcellus. Briefly: Tested in delayed hypersensitivity skin reaction (DHSR) after subcutaneous administration, activity reported as percent inhibition of erythema/induration of lesion; 4/6. Format: functional. The gist of the method:
as §2

Data set [21] concerns Cavia porcellus. The experiment in a line: Tested in delayed hypersensitivity skin reaction (DHSR) after subcutaneous administration, activity reported as percent inhibition of erythema/induration of lesion; 15/42. It is filed as functional.
In data set [22] the test system is Mus musculus. Briefly: The compound was evaluated for the mouse active Arthus (MAA) reaction activity for an ip dose of 150 mg/kg in mouse; 31-40%. It is filed as functional. Conditions: route intraperitoneal. The gist of the method:
as §1

Data set [23] has as its system Cavia porcellus. Briefly: Tested in delayed hypersensitivity skin reaction (DHSR) after subcutaneous administration, activity reported as percent inhibition of erythema/induration of lesion; 14/11. It is filed as functional.
In data set [24] the test system is Cavia porcellus. The experiment in a line: Tested in delayed hypersensitivity skin reaction (DHSR) after subcutaneous administration, activity reported as percent inhibition of erythema/induration of lesion; 0/8. It is filed as functional.
The test system of data set [25] is Mus musculus. Briefly: Mouse active Arthus (MAA) reaction activity was determined for an oral dose of 300 mg/kg administration in mouse; 21-30%. Format: functional.
The subject of data set [26] is Rattus norvegicus. The experiment in a line: Adjuvant-induced arthritis was determined for a dose of 150 mg/kg administered intraperitoneally. The following applies: ip.
In data set [27] the test system is Rattus norvegicus. Briefly: Carrageenan-induced edema was determined after intraperitoneal administration. Conditions: ip, read-out: ID50 (the source's name).
The subject of data set [28] is Rattus norvegicus. The experiment in a line: Carrageenan-induced edema was determined after oral administration of a dose of. Conditions: read-out: ID50 (the source's name). (In general: Carrageenan injected into the paw causes an acute inflammation.)
A short description of data set [29]: The acute toxicity as LD50 value was determined in mice for intraperitoneally administration. Format: organism-based. Conditions: mouse, in vivo, ip.
Data set [30] relates to Rattus norvegicus. Briefly: Adjuvant-induced arthritis was determined for a dose of 150 mg/kg administered orally. The following applies: po.
Data set [31] concerns Cavia porcellus. Briefly: Delayed hypersensitivity skin reaction (DHSR) activity was determined after a dose of 50 mg/kg; 6/15.
Data set [32] concerns Rattus norvegicus. Briefly: Adjuvant-induced arthritis was determined for a dose of 75 mg/kg intraperitoneal administration. Conditions: ip.
The test system of data set [33] is Rattus norvegicus. Briefly: Adjuvant-induced arthritis was determined for a dose of 75 mg/kg oral administration.
The test system of data set [34] is Cavia porcellus. The experiment in a line: The compound was evaluated for the delayed hypersensitivity skin reaction (DHSR) activity after subcutaneous administration; 23/37.
The subject of data set [35] is Cavia porcellus. The experiment in a line: Tested in delayed hypersensitivity skin reaction (DHSR) after subcutaneous administration, activity reported as percent inhibition of erythema/induration of lesion; 24/32. Format: functional. Summed up:
as §2

The subject of data set [36] is Cavia porcellus. Briefly: Tested in delayed hypersensitivity skin reaction (DHSR) after subcutaneous administration, activity reported as percent inhibition of erythema/induration of lesion; 4/0. It is filed as functional. The gist of the method:
as §2

The inhibition in vivo is the share of the control response that was lost under treatment. As a reminder, the LD50 is the dose expected to kill half of the subjects tested. A lower LD50 goes with greater toxicity. `Cc1ccccc1/C=C1\CS(=O)(=O)CC2C1=NN(CCCN1CCN(C)CC1)C2c1ccccc1C.O=C(O)/C=C\C(=O)O` (configuration not stated): in data set [1], the ED50 is below 37.5 mg/kg. This compound yielded an Activity in data set [2] of 14. This compound showed an inhibition in vivo at 150 mg/kg in [3] above 60%. Besides, the selectivity ratio in data set [4] was below 3.5. The compound further yielded an LD50 in data set [5] of 130 mg/kg.

On to `Cc1ccccc1/C=C1\CSCC2C1=NN(CCCN1CCN(C)CC1)C2c1ccccc1C.O=C(O)/C=C\C(=O)O` (configuration not stated), for which the ED50 came out at 30 mg/kg in [6] and 225 mg/kg in data set [10]. Also, the figures for the 50% lethal dose (LD50) in [7] and in data set [5] were above 1200 mg/kg and 170 mg/kg, respectively. The selectivity ratio is above 5.3 in [8] and 5.7 in data set [4]. This compound also yielded an inhibition in vivo at 300 mg/kg in data set [9] of 41%. Also, the inhibition in vivo at 150 mg/kg in data set [3] was above 60%. In [11], this compound registered an Activity of 24.

`Cc1ccc(/C=C2\CSCC3C2=NN(CCCN2CCN(C)CC2)C3c2ccc(C)cc2)cc1.O=C(O)/C=C\C(=O)O` (configuration not stated) returned an inhibition in vivo at 300 mg/kg in [12] of 31%. Further, the ED50 in data set [6] worked out at 58 mg/kg. Also, the Activity in data set [13] is given as 16. The inhibition in vivo at 150 mg/kg in [14] is 41%.

Consider `CN1CCN(CCCN2N=C3/C(=C/c4ccccc4)COCC3C2c2ccccc2)CC1.O=C(O)/C=C\C(=O)O` (configuration not stated), for which the Activity in [15] turned out to be 9. In [16], this compound registered an inhibition in vivo at 50 mg/kg above 60%.

Take `CCCN1N=C2/C(=C/c3ccc(OC)cc3)CSCC2C1c1ccc(OC)cc1` (configuration not stated): the inhibition in vivo at 150 mg/kg in data set [14] came out at 41%. The compound further had an Activity in data set [17] of 12. The same compound yielded an inhibition in vivo at 300 mg/kg in data set [18] below 20%.

In data set [19], `OCCN1N=C2/C(=C/c3ccccc3)CSCC2C1c1ccccc1` (configuration not stated) registered an inhibition in vivo at 150 mg/kg of 21%. The Activity in data set [20] is given as 4.

Compound `CCCn1nc(-c2ccc(OC)cc2)c2c1/C(=C/c1ccc(OC)cc1)CSC2` came in with an Activity in [21] of 15. This compound yielded an inhibition in vivo at 150 mg/kg in data set [22] of 31%.

On to `Cc1ccc(/C=C2\CS(=O)(=O)CC3C2=NN(CC(F)(F)F)C3c2ccc(C)cc2)cc1` (configuration not stated), for which, in data set [14], the inhibition in vivo at 150 mg/kg worked out at 41%. For the same compound, the inhibition in vivo at 300 mg/kg in [18] was below 20%. In addition, in data set [23], the Activity came to 14.

`O=S1(=O)C/C(=C\c2ccc(Cl)cc2)C2=NN(c3ccccc3)C(c3ccc(Cl)cc3)C2C1` (configuration not stated) yielded an Activity in [24] of 0.

Regarding `CC(=O)N1N=C2/C(=C/c3cccc(C(F)(F)F)c3)CS(=O)(=O)CC2C1c1cccc(C(F)(F)F)c1` (configuration not stated), in data set [25], testing at 300 mg/kg gave an inhibition in vivo of 21%. In addition, the inhibition in vivo at 150 mg/kg is 31% in data set [26], 7% in data set [30] and 41% in data set [14]. Moreover, the ED50 in data set [6] is 112 mg/kg; in data set [27] it was above 150 mg/kg; in data set [28], above 200 mg/kg; in [10], above 600 mg/kg. Further, the median lethal dose (LD50) in data set [7] was above 7200 mg/kg; in [29], above 4000 mg/kg; in [5], above 3200 mg/kg. In [31], this compound yielded an Activity of 6. Besides, the inhibition in vivo at 75 mg/kg in [32] was found to be 22%; in data set [33] it was 0%. In addition, in [4], the selectivity ratio is 24.

`C(=C1/CSCC2C1=NNC2c1ccccc1)/c1ccccc1` (configuration not stated) registered an inhibition in vivo at 150 mg/kg in data set [14] of 41%. The compound also displayed an Activity in [34] of 23.

In data set [35], `CCCN1N=C2/C(=C/c3ccc(Cl)cc3)CS(=O)(=O)CC2C1c1ccc(Cl)cc1` (configuration not stated) gave an Activity of 24. The compound also had an inhibition in vivo at 150 mg/kg in data set [14] of 41%.

The compound `CN1N=C2/C(=C/c3cccc(C(F)(F)F)c3)CS(=O)(=O)CC2C1c1cccc(C(F)(F)F)c1` (configuration not stated) yielded an Activity in data set [36] of 4. This compound registered an inhibition in vivo at 150 mg/kg in [14] of 41%.
